Reference: ChEMBL document CHEMBL1145048, “Functionalized glycomers as growth inhibitors and inducers of apoptosis in human glioblastoma cells” (J Med Chem, 2003)

Assays:
[1] = Glycomer activity determined as growth inhibition of human glioblastoma LNZ308 cells; type: functional, cell-based
Procedure, shortened: (§1)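 Cells grown 24 h with FCS, then 24 h without FCS, then exposed to glycomers at increasing concentrations in serum-free medium for 24 h. MTT at 0.2 mg/mL was added for the last 2 h, formazan was dissolved in 0.1 N HCl/2-propanol and read at 540 nm. Growth inhibition = treated/control MTT reduction. IC50 is the concentration giving 50% inhibition from dose–response curves. Triplicate, mean ± SD.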

[2] = Glycomer activity determined as growth inhibition of human glioblastoma LN18 cells; type: functional, cell-based; procedure, shortened: as §1
[3] = Apoptosis index was determined against human glioblastoma LN18 cells at concentration of 25 uM after total exposure time of 24 hours; type: functional, cell-based
Procedure, shortened: (§2)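 Cells seeded to half confluence in DMEM-10% FCS for 24 h, then held 24 h without FCS before glycomer addition in serum-free medium. At the end of the incubation, histone-associated DNA fragments (mono- and oligonucleosomes) in still-adherent cells were measured by photometric ELISA (absorbance 405 nm). Apoptosis index = absorbance of treated / untreated wells, untreated set at 1.00. Done in triplicate.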

[4] = Efficacy index was evaluated as ratio of apoptosis index to MTT reduction for human glioblastoma LN18 cells at 4.5 uM concentration; type: functional, cell-based
Procedure, shortened: (§3)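 Cells grown 24 h with FCS, then deprived of FCS for 10 h, then exposed to glycomers for 12 h. In adherent cells, MTT reduction (540 nm), [3H]-thymidine incorporation (cpm) and nucleosome-fragment apoptosis index (treated vs control) were measured. Efficacy index = ratio of thymidine incorporation or apoptosis index to MTT reduction.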

[5] = Apoptosis index was determined against human glioblastoma LN18 cells at concentration of 11 uM after total exposure time of 15 hours; type: functional, cell-based; procedure, shortened: as §2
[6] = Efficacy index was evaluated as ratio of apoptosis index to MTT reduction for human glioblastoma LNZ308 cells at 4.5 uM concentration; type: functional, cell-based; procedure, shortened: as §3
[7] = Efficacy index was evaluated as ratio of inhibition of DNA synthesis (3HT incorporation) to inhibition of growth(MTT) for human glioblastoma LN18 cells at 4.5 uM concentration; type: functional, cell-based; procedure, shortened: as §3
[8] = Efficacy index was evaluated as ratio of apoptosis index to MTT reduction for human glioblastoma LN18 cells at 11.3 uM concentration; type: functional, cell-based; procedure, shortened: as §3
[9] = Efficacy index was evaluated as ratio of inhibition of DNA synthesis (3HT incorporation) to inhibition of growth(MTT) for human glioblastoma LN18 cells at 11.3 uM concentration; type: functional, cell-based; procedure, shortened: as §3
[10] = Apoptosis index was determined against human glioblastoma LNZ308 cells at concentration of 11 uM after total exposure time of 15 hours; type: functional, cell-based; procedure, shortened: as §2
[11] = Efficacy index was evaluated as ratio of inhibition of DNA synthesis (3HT incorporation) to inhibition of growth(MTT) for human glioblastoma LN18 cells at 0 uM concentration; type: functional, cell-based; procedure, shortened: as §3
[12] = Efficacy index was evaluated as ratio of apoptosis index to MTT reduction for human glioblastoma LN18 cells at 0 uM concentration; type: functional, cell-based; procedure, shortened: as §3
[13] = Efficacy index was evaluated as ratio of apoptosis index to MTT reduction for human glioblastoma LN18 cells at 22.5 uM concentration; type: functional, cell-based; procedure, shortened: as §3
[14] = Efficacy index was evaluated as ratio of inhibition of DNA synthesis (3HT incorporation) to inhibition of growth(MTT) for human glioblastoma LNZ308 cells at 0 uM concentration; type: functional, cell-based; procedure, shortened: as §3
[15] = Efficacy index was evaluated as ratio of inhibition of DNA synthesis (3HT incorporation) to inhibition of growth(MTT) for human glioblastoma LNZ308 cells at 22.5 uM concentration; type: functional, cell-based; procedure, shortened: as §3
[16] = Efficacy index was evaluated as ratio of apoptosis index to MTT reduction for human glioblastoma LNZ308 cells at 11.3 uM concentration; type: functional, cell-based; procedure, shortened: as §3
[17] = Efficacy index was evaluated as ratio of inhibition of DNA synthesis (3HT incorporation) to inhibition of growth(MTT) for human glioblastoma LN18 cells at 22.5 uM concentration; type: functional, cell-based; procedure, shortened: as §3
[18] = Efficacy index was evaluated as ratio of inhibition of DNA synthesis (3HT incorporation) to inhibition of growth(MTT) for human glioblastoma LNZ308 cells at 11.3 uM concentration; type: functional, cell-based; procedure, shortened: as §3
[19] = Efficacy index was evaluated as ratio of apoptosis index to MTT reduction for human glioblastoma LNZ308 cells at 0 uM concentration; type: functional, cell-based; procedure, shortened: as §3
[20] = Efficacy index was evaluated as ratio of apoptosis index to MTT reduction for human glioblastoma LNZ308 cells at 22.5 uM concentration; type: functional, cell-based; procedure, shortened: as §3
[21] = Apoptosis index was determined against human glioblastoma LN18 cells at 25 uM after total exposure time of 24 hours; type: functional; procedure, shortened: as §2
[22] = Apoptosis index was determined against human glioblastoma LNZ308 cells at 25 uM after total exposure time of 24 hours; type: functional; procedure, shortened: as §2
[23] = Apoptosis index was determined against human glioblastoma LNZ308 cells at concentration of 25 uM after total exposure time of 24 hours; type: functional, cell-based; procedure, shortened: as §2

Compound | IC50 ([1]; Homo sapiens, LNZ308) [µM] | IC50 ([2]; Homo sapiens, LN-18) [µM] | also measured
C=CCO[C@@H]1[C@H](O)[C@H](Oc2ccc(I)cc2)O[C@@H](COS(=O)(=O)c2cccc(C(F)(F)F)c2)[C@H]1O | 19 | 21 | –
C=CCOC1C(O)C(CNS(=O)(=O)c2cccc(C(F)(F)F)c2)OC(Oc2ccc(I)cc2)C1O (stereo not given) | 27 | 16 | –
C=CCO[C@@H]1[C@H](O)[C@H](Oc2ccc(Br)cc2)O[C@@H](COCc2ccccc2)[C@H]1O | > 50 | > 50 | Apoptosis index [3]: 1.19
C=CCO[C@H]1[C@@H](O)[C@H](COS(=O)(=O)c2cccc(C(F)(F)F)c2)O[C@@H](Oc2ccc(I)cc2)[C@H]1OC(=O)C(C)C | 18 | 18.5 | –
CCCC(=O)O[C@@H]1[C@H](Oc2ccc(I)cc2)O[C@@H](COCc2ccccc2)[C@@H](O)[C@@H]1OC | > 50 | > 50 | –
C=CCO[C@H]1[C@H](O)[C@H](COS(=O)(=O)c2cccc(C(F)(F)F)c2)O[C@@H](Oc2ccc(Br)cc2)[C@H]1OC(=O)CCC | > 50 | > 50 | –
C=CCO[C@H]1[C@H](O)[C@H](COS(=O)(=O)c2cccc(C(F)(F)F)c2)O[C@H](Oc2ccc(I)cc2)[C@@H]1OC(=O)CCC | 42 | 25 | –
C=CCOC1C(O)C(CNS(=O)(=O)c2cccc(C(F)(F)F)c2)OC(Oc2ccc(I)cc2)C1OC(=O)CCC (stereo in doubt; 17a) | – | – | IC50 ([1]; lnz308): 26 µM; IC50 ([2]; ln18): 25 µM
C=CCO[C@H]1[C@H](O)[C@H](COS(=O)(=O)c2cccc(C(F)(F)F)c2)O[C@@H](Oc2ccc(I)cc2)[C@H]1OC(=O)CCc1ccccc1 | > 50 | > 50 | –
C=CCO[C@H]1[C@H](O)[C@H](COS(=O)(=O)c2cccc(C(F)(F)F)c2)O[C@@H](Oc2ccc(I)cc2)[C@H]1OC(=O)CCC (stereo in doubt; 16a) | 29 | 40 | –
CCCO[C@H]1[C@H](O)[C@H](COCc2ccccc2)O[C@@H](Oc2ccc(OC)cc2)[C@H]1OC(C)=O | > 50 | > 50 | –
CO[C@@H]1[C@H](O)[C@H](Oc2ccc(I)cc2)O[C@@H](COS(=O)(=O)c2cccc(C(F)(F)F)c2)[C@H]1O | > 50 | > 50 | –
C=CCO[C@H]1[C@H](O)[C@H](COCc2ccccc2)O[C@@H](Oc2ccc(I)cc2)[C@H]1OC(=O)CC | 17.5 | 11.5 | Efficacy index [4]: 1.92; Apoptosis index [5]: 3.67; Efficacy index [6]: 0.62; Efficacy index [7]: 6.23; Efficacy index [8]: 4.85; Efficacy index [9]: 0.09; Apoptosis index [10]: 0.91; Efficacy index [11]: 16.2; Efficacy index [12]: 0.93; Efficacy index [13]: 8.3; Efficacy index [14]: 9.79; Efficacy index [15]: 0.34; Efficacy index [16]: 0.7; Efficacy index [17]: 0.58; Efficacy index [18]: 2.04; Efficacy index [19]: 0.95; Efficacy index [20]: 2.32
C=CCO[C@H]1[C@H](O)[C@H](COS(=O)(=O)c2cccc(C(F)(F)F)c2)O[C@@H](Oc2ccc(I)cc2)[C@H]1OC(=O)C(C)C | 8.5 | 12.5 | Apoptosis index [21]: 1.1; Apoptosis index [22]: 1.09
C=CCO[C@H]1[C@H](O)[C@H](COCc2ccccc2)O[C@@H](Oc2ccc(I)cc2)[C@H]1OC(=O)CCC | 11.5 | 7.5 | Apoptosis index [3]: 1.6; Apoptosis index [23]: 2.27
CCCO[C@@H]1[C@H](O)[C@H](Oc2ccccc2)O[C@@H](COCc2ccccc2)[C@H]1O | > 50 | > 50 | Apoptosis index [3]: 1.29
